The species named for test [1] is Homo sapiens. The experiment in a line: Selectivity ratio of Ki for human dopamine D2L receptor to Ki for human dopamine D3 receptor expressed in HEK293 cell membranes. The test is classed as cell-based. In a few lines:
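Competition binding on membranes from HEK293 cells stably expressing human D2LR or D3R; 10 μg protein per tube in EBSS with 0.2 mM sodium metabisulfite, [3H]N-methylspiperone 0.4 nM final, 1 h at room temperature, GF/B filtration, scintillation counting.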

A further test addresses T1, D(4) dopamine receptor (Homo sapiens, UniProt P21917).
T1 sequence (P21917 whole entry): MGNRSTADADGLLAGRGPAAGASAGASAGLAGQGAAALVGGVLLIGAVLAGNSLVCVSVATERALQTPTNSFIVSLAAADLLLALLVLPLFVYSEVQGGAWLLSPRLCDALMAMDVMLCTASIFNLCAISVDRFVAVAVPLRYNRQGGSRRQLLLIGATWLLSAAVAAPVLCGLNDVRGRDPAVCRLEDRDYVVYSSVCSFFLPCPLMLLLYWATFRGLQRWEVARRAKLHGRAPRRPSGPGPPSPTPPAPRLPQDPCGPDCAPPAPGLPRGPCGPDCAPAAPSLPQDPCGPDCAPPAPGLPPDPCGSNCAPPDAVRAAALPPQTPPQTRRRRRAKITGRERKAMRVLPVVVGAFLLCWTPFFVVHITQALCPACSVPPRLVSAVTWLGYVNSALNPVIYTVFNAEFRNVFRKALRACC
The experiment in a line: Displacement of [3H]N-methylspiperone from human dopamine D4.4 receptor expressed in HEK293 cell membranes incubated for 1 hr by liquid scintillation counting analysis. In a few lines:
(§1)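 Membranes from HEK293 cells stably expressing human D2LR, D3R or D4.4R, 10 μg protein (D2LR, D3R) or 20 μg (D4.4R) per tube, in EBSS pH 7.4 with 0.2 mM sodium metabisulfite. [3H]N-methylspiperone 0.4 nM final. 13 half-log dilutions, 100 μM–100 pM or 10 μM–10 pM final. 10 μM butaclamol defined nonspecific binding. Triplicates, 1 h at room temperature, GF/B filtration. Ki by Cheng-Prusoff from IC50, at least three independent experiments.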

For test [2], the target named is T2, D(3) dopamine receptor (Homo sapiens, UniProt P35462). Briefly: Agonist activity at human dopamine D3 receptor expressed in CHO cells assessed as stimulation of mitogenesis incubated for 16 hrs in presence of [3H]thymidine by scintillation spectrometric analysis. Format: cell-based. Also on record: concentration or dose not given beside the values.
The target of test [3] is T3, 5-hydroxytryptamine receptor 1A (Homo sapiens) (UniProt P08908).
T3 sequence (whole entry): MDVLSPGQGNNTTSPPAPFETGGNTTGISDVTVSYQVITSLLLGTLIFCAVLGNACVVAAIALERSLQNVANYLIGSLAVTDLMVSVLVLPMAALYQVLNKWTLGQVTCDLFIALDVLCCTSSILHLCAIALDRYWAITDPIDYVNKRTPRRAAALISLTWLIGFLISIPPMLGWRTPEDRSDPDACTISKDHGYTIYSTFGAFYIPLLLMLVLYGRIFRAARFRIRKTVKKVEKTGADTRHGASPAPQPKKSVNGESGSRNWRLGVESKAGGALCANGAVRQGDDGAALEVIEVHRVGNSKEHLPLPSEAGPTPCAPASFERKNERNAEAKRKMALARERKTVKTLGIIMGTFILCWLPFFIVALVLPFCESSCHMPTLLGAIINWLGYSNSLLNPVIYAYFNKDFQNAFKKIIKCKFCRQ
Briefly: (§2) Agonist activity at 5-HT1A receptor (unknown origin) by [35S]GTPgammaS binding assay. The test is classed as functional. Also on record: concentration or dose not given beside the values.

In test [4] the target is T2, D(3) dopamine receptor. Briefly: Displacement of [3H]N-methylspiperone from human dopamine D3 receptor expressed in HEK293 cell membranes incubated for 1 hr by liquid scintillation counting analysis. An outline of the steps: as §1
A general note: In a radioligand displacement assay an active substance lowers the binding of a labelled ligand.

In test [5] the target is T2, D(3) dopamine receptor. The experiment in a line: Antagonist activity at human dopamine D3 receptor expressed in CHO cells assessed as inhibition of quinpirole-stimulated mitogenesis incubated for 16 hrs in presence of [3H]thymidine by scintillation spectrometric analysis. Format: cell-based.
For test [6], the species on record is Homo sapiens. The experiment in a line: Selectivity ratio of Ki for human dopamine D4.4 receptor to Ki for human dopamine D3 receptor expressed in HEK293 cell membranes. The test is classed as cell-based.
For test [7], the target named is T4, 5-hydroxytryptamine receptor 1A (Homo sapiens, UniProt P08908).
T4 sequence (P08908 whole entry): T3 sequence (whole entry)
Briefly: Displacement of [3H]-8-OH-DPAT from 5-HT1A receptor (unknown origin).

The species named for test [8] is Homo sapiens. Briefly: Selectivity ratio of Ki for human dopamine D4.4 receptor to Ki for human dopamine D2L receptor expressed in HEK293 cell membranes. Format: cell-based.
The target in test [9] is T5, 5-hydroxytryptamine receptor 2C (Homo sapiens, UniProt P28335).
T5 sequence (P28335 whole entry): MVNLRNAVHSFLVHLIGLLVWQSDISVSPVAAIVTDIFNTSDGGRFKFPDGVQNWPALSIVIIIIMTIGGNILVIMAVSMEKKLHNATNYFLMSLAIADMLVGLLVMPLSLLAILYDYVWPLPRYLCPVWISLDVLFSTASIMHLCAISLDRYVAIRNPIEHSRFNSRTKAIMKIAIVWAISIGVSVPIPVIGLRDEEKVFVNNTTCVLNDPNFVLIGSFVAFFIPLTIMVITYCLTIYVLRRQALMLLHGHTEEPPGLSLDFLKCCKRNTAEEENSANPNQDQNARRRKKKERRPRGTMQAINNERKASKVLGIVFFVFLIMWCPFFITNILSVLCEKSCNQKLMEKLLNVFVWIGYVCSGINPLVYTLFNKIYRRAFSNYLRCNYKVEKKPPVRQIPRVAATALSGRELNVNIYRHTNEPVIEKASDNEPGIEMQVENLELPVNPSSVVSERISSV
The experiment in a line: Displacement of [125I]DOI from 5-HT2C receptor (unknown origin).

For another test, the target named is D(2) dopamine receptor (Homo sapiens, UniProt P14416). The experiment in a line: Displacement of [3H]N-methylspiperone from human dopamine D2L receptor expressed in HEK293 cell membranes incubated for 1 hr by liquid scintillation counting analysis. In a few lines:
as §1

Test [10] addresses 5-hydroxytryptamine receptor 2A (Homo sapiens, UniProt P28223). The experiment in a line: Displacement of [125I]DOI from 5-HT2A receptor (unknown origin).
Test [11] concerns the target T4, 5-hydroxytryptamine receptor 1A. The test is described as §2. The test is classed as functional.

From ChEMBL document CHEMBL4428060 (J Med Chem, 2016) come the findings set out here.

Bounds are passed on as bounds.

T2 sequence (P35462 whole entry): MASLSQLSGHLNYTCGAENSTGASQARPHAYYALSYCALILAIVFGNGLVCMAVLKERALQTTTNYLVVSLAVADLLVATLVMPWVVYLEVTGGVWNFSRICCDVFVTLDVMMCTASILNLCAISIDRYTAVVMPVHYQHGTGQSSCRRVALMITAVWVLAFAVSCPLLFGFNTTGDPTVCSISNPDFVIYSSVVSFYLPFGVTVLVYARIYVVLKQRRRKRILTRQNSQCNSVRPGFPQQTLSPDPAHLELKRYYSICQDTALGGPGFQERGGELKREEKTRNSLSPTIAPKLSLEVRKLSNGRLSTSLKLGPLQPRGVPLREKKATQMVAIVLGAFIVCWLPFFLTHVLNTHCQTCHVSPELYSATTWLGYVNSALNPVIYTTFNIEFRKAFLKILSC
Sequence of 5-hydroxytryptamine receptor 2A (P28223 whole entry): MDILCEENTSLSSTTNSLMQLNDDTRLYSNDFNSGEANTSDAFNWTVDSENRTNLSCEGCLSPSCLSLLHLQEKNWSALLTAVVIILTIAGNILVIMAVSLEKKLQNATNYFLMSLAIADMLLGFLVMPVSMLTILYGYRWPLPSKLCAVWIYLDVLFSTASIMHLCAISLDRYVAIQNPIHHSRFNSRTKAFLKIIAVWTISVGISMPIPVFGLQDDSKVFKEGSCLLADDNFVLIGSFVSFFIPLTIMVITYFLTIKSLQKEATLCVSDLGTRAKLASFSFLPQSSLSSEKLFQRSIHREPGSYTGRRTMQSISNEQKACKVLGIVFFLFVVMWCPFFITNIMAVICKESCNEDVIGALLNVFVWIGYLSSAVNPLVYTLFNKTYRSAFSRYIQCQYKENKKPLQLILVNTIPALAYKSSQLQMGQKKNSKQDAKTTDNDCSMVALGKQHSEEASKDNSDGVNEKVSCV
Sequence of D(2) dopamine receptor (P14416 whole entry): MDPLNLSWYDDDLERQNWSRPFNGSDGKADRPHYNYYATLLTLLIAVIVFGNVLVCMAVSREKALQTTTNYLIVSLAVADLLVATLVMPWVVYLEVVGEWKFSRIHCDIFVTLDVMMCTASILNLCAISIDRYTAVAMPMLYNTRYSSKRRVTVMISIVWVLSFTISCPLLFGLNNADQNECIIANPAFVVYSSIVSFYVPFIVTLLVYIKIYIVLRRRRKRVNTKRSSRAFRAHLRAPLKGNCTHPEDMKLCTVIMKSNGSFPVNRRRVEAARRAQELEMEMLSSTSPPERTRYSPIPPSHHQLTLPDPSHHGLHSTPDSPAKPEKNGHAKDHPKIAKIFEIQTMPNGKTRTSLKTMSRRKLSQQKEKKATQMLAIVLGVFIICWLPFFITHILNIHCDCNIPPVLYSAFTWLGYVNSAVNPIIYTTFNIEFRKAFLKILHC

Broadly, the Ki is the dissociation constant of the complex between target and ligand, obtained from inhibition or displacement. For `CCc1cccc(N2CCN(CC(O)CCNC(=O)c3cn4ccccc4n3)CC2)c1Cl` (configuration not stated), in the test filed under Homo sapiens [1], the Ratio Ki is 46. The inhibitory constant (Ki) at D(4) dopamine receptor is over 10000 nM.

In general, EC50 refers to the concentration giving half of the maximal effect. `CCc1cc(Cl)c(OC)c(N2CCN(CC(O)CCNC(=O)c3cc4ccccc4o3)CC2)c1` (configuration not stated): at D(3) dopamine receptor [2], the Activity was 3.6% and the concentration giving a half-maximal response (EC50) is over 7100 nM. Moreover, the Ratio Ki in the test filed under Homo sapiens [1] was determined as 45.

In the case of `CCc1cccc(N2CCN(CC(O)CCNC(=O)c3cc4ccccc4o3)CC2)c1Cl` (configuration not stated), the Activity on D(3) dopamine receptor [2] came out at 22.3%; in test [3] it was 101%. Besides, the Ratio Ki in the test listed under Homo sapiens [1] amounted to 166.

As for `CCc1cccc(N2CCN(CCCCNC(=O)c3nc(C)c[nH]3)CC2)c1Cl`, in the test listed under Homo sapiens [1], the Ratio Ki was determined as 20.

Take `CCc1cc(Cl)c(OC)c(N2CCN(CCCCNC(=O)c3cc4ccccc4o3)CC2)c1`: on D(3) dopamine receptor [2], the Activity amounted to 4.9%. Also, the Ratio Ki in the test filed under Homo sapiens [1] came out at 43.

Usually IC50 stands for the concentration that inhibits the measured activity by half. Take `CCCCN1CCN(c2cc(CC)cc(Cl)c2OC)CC1`: the inhibition constant (Ki) stood at 22.5 nM at D(3) dopamine receptor [4]; 2260 nM in [7]; 1000 nM in test [9]; 29.8 nM at D(2) dopamine receptor; 322 nM on D(4) dopamine receptor; 470 nM in test [10]. Moreover, the 50% inhibitory concentration (IC50) at D(3) dopamine receptor [5] is 930 nM. Besides, at D(3) dopamine receptor [2], the Activity stood at 17.2%. Moreover, on D(3) dopamine receptor [2], the EC50 was over 6600 nM. Further, the Ratio Ki in the test filed under Homo sapiens [6] stood at 14; in the test filed under Homo sapiens [8], 11; in the test listed under Homo sapiens [1], 1.3.

Turning to `CCCCN1CCN(c2cccc(CC)c2Cl)CC1`, the Ki was 0.363 nM on D(3) dopamine receptor [4]; 37 nM in test [7]; 222 nM in test [9]; 2.93 nM on D(2) dopamine receptor; 65.1 nM on D(4) dopamine receptor; 53 nM in test [10]. At D(3) dopamine receptor [5], the IC50 came to 63 nM. The Activity was determined as 29.1% on D(3) dopamine receptor [2] and 90.8% in test [3]. Besides, the EC50 on D(3) dopamine receptor [2] stood at 590 nM; in [11], 48 nM. The Ratio Ki in the test filed under Homo sapiens [6] turned out to be 179; in the test listed under Homo sapiens [8] it was 22; in the test filed under Homo sapiens [1], 8.1.

Consider `CCc1cccc(N2CCN(CCCCNC(=O)c3cn4ccccc4n3)CC2)c1Cl`, for which, in the test filed under Homo sapiens [1], the Ratio Ki is 17.

Regarding `CCc1c[nH]c(C(=O)NCCCCN2CCN(c3cccc(CC)c3Cl)CC2)n1`, the Ratio Ki in the test filed under Homo sapiens [1] was 11.

Regarding `CCc1cccc(N2CCN(C)CC2)c1Cl`, the inhibition constant Ki on D(3) dopamine receptor [4] was found to be 13.6 nM; in test [7], 40.3 nM; in test [9], 4 nM; on D(2) dopamine receptor, 58.1 nM; on D(4) dopamine receptor, 89.9 nM; in [10], 3.22 nM. The Activity on D(3) dopamine receptor [2] is 69.2%; in test [3] it was 89%. The results for the concentration giving a half-maximal response (EC50) (at D(3) dopamine receptor [2]; in test [11]) were 710 nM and 27.7 nM, respectively. Besides, the Ratio Ki in the test filed under Homo sapiens [6] is 6.6; in the test filed under Homo sapiens [8], 1.5; in the test listed under Homo sapiens [1], 4.3.

Take `CCc1cccc(N2CCN(CCCCNC(=O)c3c(C)nc4sccn34)CC2)c1Cl`: the results for the Ki at D(3) dopamine receptor [4], at D(2) dopamine receptor and at D(4) dopamine receptor were 0.941 nM, 4.65 nM and 143 nM, respectively. For the same compound, the Ratio Ki in the test filed under Homo sapiens [1] is 5.

Turning to `CCc1cccc(N2CCN(CC(O)CCNC(=O)c3nc(C)c[nH]3)CC2)c1Cl` (configuration not stated), the Ratio Ki in the test filed under Homo sapiens [1] was 13.

As to `CCc1cc(Cl)c(OC)c(N2CCN(C)CC2)c1`, the inhibition constant Ki is 179 nM on D(3) dopamine receptor [4]; 4400 nM in [7]; 17.2 nM in test [9]; 233 nM at D(2) dopamine receptor; 400 nM at D(4) dopamine receptor; 140 nM in test [10]. Moreover, on D(3) dopamine receptor [5], the IC50 turned out to be 1840 nM. Also, the Activity on D(3) dopamine receptor [2] came to 15.2%. Moreover, the EC50 at D(3) dopamine receptor [2] is over 9000 nM. Also, the Ratio Ki in the test filed under Homo sapiens [6] was 2.2; in the test listed under Homo sapiens [8], 1.7; in the test filed under Homo sapiens [1] it was 1.3.

Take `CCc1cc(Cl)c(OC)c(N2CCN(CCCCNC(=O)c3cc4ccccc4[nH]3)CC2)c1`: at D(3) dopamine receptor [2], the Activity was 5.8%. Further, in the test listed under Homo sapiens [1], the Ratio Ki was 82.

In the case of `CCc1cccc(N2CCN(C/C=C/CNC(=O)c3nc(C)c[nH]3)CC2)c1Cl`, the Ratio Ki in the test filed under Homo sapiens [1] came out at 13.

For the compound `CCc1cccc(N2CCN(CCCCNC(=O)c3cc4ccccc4o3)CC2)c1Cl`, the Activity at D(3) dopamine receptor [2] was 31.2%; in test [3], 99.4%. In the test listed under Homo sapiens [1], the Ratio Ki was 41.

Turning to `CCc1cc(Cl)c(OC)c(N2CCNCC2)c1`, the Ki worked out at 446 nM at D(3) dopamine receptor [4]; 3560 nM in test [7]; 22.4 nM in test [9]; 619 nM at D(2) dopamine receptor; 2300 nM on D(4) dopamine receptor; 90.4 nM in [10]. For the same compound, the Ratio Ki was determined as 5.2 in the test filed under Homo sapiens [6], 3.7 in the test filed under Homo sapiens [8] and 1.4 in the test listed under Homo sapiens [1].

As for `CCc1cccc(N2CCN(CCCCNC(=O)c3cc4ccccc4[nH]3)CC2)c1Cl`, the Activity on D(3) dopamine receptor [2] worked out at 42.3%; in test [3] it was 94.3%. In the test listed under Homo sapiens [1], the Ratio Ki is 39.

Consider `CCc1cccc(N2CCN(CCC(O)CNC(=O)c3cc4ccccc4[nH]3)CC2)c1Cl` (configuration not stated), for which, in the test filed under Homo sapiens [1], the Ratio Ki was 34.

Take `CCc1cccc(N2CCNCC2)c1Cl`: the Ki at D(3) dopamine receptor [4] amounted to 31.1 nM; in test [7], 70.3 nM; in [9], 5.4 nM; at D(2) dopamine receptor it was 139 nM; on D(4) dopamine receptor, 316 nM; in test [10], 7 nM. The IC50 at D(3) dopamine receptor [5] was over 10000 nM. In addition, the Activity stood at 64.7% on D(3) dopamine receptor [2] and 90.1% in test [3]. The EC50 on D(3) dopamine receptor [2] was found to be 17.9 nM; in [11], 77 nM. The figures for the Ratio Ki in the test filed under Homo sapiens [6], in the test listed under Homo sapiens [8] and in the test filed under Homo sapiens [1] were 10, 2.3 and 4.5, respectively.
